Experimental data: ChEMBL document CHEMBL1124177, “Synthesis, configuration, and evaluation of two conformationally restrained analogues of phencyclidine” (J Med Chem, 1988)

Columns and labels:
Rattus norvegicus [1] = experiment: The compound was tested for ataxia after intracerebroventricular introduction in the rat; format: functional
In short: (§1)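 Sprague–Dawley rats (~200 g), caged singly, adapted ≥1 h, each used once. Intracerebroventricular dosing. Scored on the Sturgeon PCP rating scale immediately, at 2.5 and 5 min, then every 5 min until back to control. Dose–response built from peak-effect ratings, ≥18 rats per curve. ED50 (nmol/rat) and confidence limits by computerized Finney assay.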

Rattus norvegicus [2] = experiment: The compound was tested for its stereotyped behavior after intracerebroventricular introduction in the rat; format: functional; in short: as §1
[3] = biological target: Glutamate receptor ionotropic, NMDA 2C (Rattus norvegicus, UniProt Q00961); experiment: Binding affinity of compound against Phencyclidine receptor by displacement of [3H]TCP; conditions: read-out: Ki app
Chain of Glutamate receptor ionotropic, NMDA 2C (Q00961 whole entry): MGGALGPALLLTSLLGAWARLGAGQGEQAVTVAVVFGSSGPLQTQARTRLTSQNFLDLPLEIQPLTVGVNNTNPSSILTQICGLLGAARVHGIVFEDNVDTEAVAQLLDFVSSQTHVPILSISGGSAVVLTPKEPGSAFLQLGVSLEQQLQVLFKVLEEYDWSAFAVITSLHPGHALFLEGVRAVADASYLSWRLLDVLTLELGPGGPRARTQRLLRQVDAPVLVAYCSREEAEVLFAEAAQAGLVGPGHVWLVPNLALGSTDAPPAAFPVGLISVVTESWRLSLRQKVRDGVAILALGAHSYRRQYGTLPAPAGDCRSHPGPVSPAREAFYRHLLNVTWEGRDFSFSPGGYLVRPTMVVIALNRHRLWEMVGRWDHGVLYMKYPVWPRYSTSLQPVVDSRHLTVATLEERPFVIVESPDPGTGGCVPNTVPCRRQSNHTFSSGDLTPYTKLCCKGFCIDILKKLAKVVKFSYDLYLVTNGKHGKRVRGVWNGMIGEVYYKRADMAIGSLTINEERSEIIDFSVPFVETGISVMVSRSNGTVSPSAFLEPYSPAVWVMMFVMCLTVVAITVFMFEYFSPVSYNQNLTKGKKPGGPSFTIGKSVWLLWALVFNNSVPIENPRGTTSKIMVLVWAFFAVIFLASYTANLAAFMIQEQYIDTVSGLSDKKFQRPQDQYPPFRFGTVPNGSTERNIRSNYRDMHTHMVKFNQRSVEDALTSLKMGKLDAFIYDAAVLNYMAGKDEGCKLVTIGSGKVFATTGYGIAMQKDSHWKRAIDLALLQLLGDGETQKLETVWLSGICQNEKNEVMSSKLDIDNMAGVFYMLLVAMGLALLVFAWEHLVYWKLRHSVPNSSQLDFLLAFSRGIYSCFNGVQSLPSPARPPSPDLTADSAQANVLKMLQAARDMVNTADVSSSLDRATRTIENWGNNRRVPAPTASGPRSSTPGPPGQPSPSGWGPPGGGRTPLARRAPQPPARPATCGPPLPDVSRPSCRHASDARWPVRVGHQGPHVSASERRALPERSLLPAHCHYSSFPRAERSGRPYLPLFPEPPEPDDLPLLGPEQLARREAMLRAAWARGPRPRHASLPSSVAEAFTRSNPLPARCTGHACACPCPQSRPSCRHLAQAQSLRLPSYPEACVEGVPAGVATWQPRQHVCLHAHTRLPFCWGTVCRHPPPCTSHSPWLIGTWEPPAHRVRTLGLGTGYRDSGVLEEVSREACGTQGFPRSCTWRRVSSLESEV
In short: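 Membrane preparation incubated in triplicate with 2 nM [3H]TCP plus varying displacer levels in 5 mM Tris-HCl pH 7.4, 1 h, room temperature. Filtered on filters presoaked in 0.5% polyethylenimine, rinsed with Tris buffer, counted by liquid scintillation. Specific binding defined with 10 μM TCP. Mean ±SEM of at least three experiments.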

Row | SMILES | ED50 (Rattus norvegicus [1]) [µM] | ED50 (Rattus norvegicus [2]) [µM] | Ki [3] [µM]
1 | c1ccc([C@@H](C2CC3CC3C2)N2CCCCC2)cc1 (some centres undefined) | 0.3 | 0.31 | 0.68
2 | c1ccc([C@H](C2CC3CC3C2)N2CCCCC2)cc1 (some centres undefined) | 0.45 | 0.4 | 0.63
3 | c1ccc(C2(N3CCCCC3)CCCCC2)cc1 [PHENCYCLIDINE] | 0.21 | 0.15 | 0.091
